We go through 2 compounds from ChEMBL document CHEMBL1212828, “Synthesis and biological evaluation of novel pyrazole compounds” (Bioorg Med Chem, 2010).

In data set [1] the target is T1, Prostaglandin G/H synthase 1 (Ovis aries) (UniProt P05979).
T1 sequence (whole entry): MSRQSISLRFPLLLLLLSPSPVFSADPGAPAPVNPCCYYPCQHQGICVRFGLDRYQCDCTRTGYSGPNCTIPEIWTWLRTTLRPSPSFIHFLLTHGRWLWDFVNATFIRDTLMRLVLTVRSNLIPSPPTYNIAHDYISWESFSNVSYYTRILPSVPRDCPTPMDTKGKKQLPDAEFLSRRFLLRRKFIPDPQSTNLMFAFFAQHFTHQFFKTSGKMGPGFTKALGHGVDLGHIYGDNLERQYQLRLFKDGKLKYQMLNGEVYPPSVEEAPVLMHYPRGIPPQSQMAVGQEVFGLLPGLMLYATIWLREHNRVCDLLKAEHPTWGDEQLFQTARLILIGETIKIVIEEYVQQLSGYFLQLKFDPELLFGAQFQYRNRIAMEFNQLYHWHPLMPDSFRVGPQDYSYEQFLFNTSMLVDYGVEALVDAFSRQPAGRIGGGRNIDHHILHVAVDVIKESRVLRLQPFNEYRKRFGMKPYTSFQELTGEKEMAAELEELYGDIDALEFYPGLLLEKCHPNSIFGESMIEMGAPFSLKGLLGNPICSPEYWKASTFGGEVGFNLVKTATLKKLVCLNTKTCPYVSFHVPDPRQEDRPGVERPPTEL
The experiment in a line: Inhibition of ovine COX1 at 100 uM. In outline:
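Screening kit with ovine COX-1 and human recombinant COX-2, run per manufacturer's protocol; percent inhibition of prostaglandin production measured for each isoform.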

For data set [2], the system named is Rattus norvegicus. Kind of data set: Antiinflammatory activity in Wistar albino rat assessed as inhibition of turpentine oil-induced granuloma at 20 mg/kg, po qd for 7 days post turpentine oil challenge measured on day 8. Type of data set: functional. In outline:
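In ether-anaesthetized male Wistar rats (five per group) a dorsal subcutaneous pouch is formed with 2 mL air, then 0.5 mL turpentine oil is injected. Oral dosing at 20 mg/kg starts 1 h before turpentine and continues 7 days. On day 8 the exudate is drawn by syringe and its volume recorded; % inhibition = (Vcontrol − Vtreated)/Vcontrol × 100.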

Data set [3] deals with THP-1. The experiment in a line: Antiinflammatory activity in human THP1 cells assessed as reduction in LPS and IFN-gamma-induced MCP level after 24 hrs. Type of data set: functional, cell-based. In outline: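 THP-1 cells (5 × 10^5 cells/mL, DMEM-F12 with 5% FBS) pretreated 15 min with compound or DMSO vehicle, then stimulated with 0.5 µg/mL LPS plus 150 U/mL IFN-γ. After 24 h, MCP-1 in cell-free medium measured by ELISA. IC50 estimated from concentration–response; randomized block ANOVA.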

Data set [4] relates to THP-1. The experiment in a line: Neuroprotective activity against LPS and IFN-gamma-stimulated neurotoxin production in human THP1 cell assessed as inhibition of THP1 cell secretion-induced toxicity to human SH-SY5Y cells after 72 hrs by MTT assay. Type of data set: functional, cell-based. To be noted: for IC50: THP-1, 72 h. In outline:
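THP-1 cells pretreated 15 min with compound, then stimulated with LPS (0.5 µg/mL) plus IFN-γ (150 U/mL) for 24 h. Cell-free supernatant transferred to SH-SY5Y cells plated 24 h earlier (2 × 10^5 cells/mL). After 72 h, SH-SY5Y viability read by MTT (0.5 mg/mL, 1 h, 37 °C, OD570) or by LDH release (OD490, relative to Triton X-100 lysis). IC50 estimated.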
(In general: Formazan colour is commonly taken as a measure of viable cells.)

For the next data set, the system named is SH-SY5Y. The experiment in a line: Neuroprotective activity in human SH-SY5Y cells. It counts as functional, cell-based. The essentials: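 SH-SY5Y cells seeded at 2 × 10^5/mL in DMEM-F12 with 5% FBS; after 24 h medium replaced by supernatant of THP-1 cells stimulated 24 h with LPS + IFN-γ, or by medium containing 250 µM H2O2, with compound added at transfer. Cell death measured by LDH assay 72 h later; five independent experiments; randomized block ANOVA.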

In data set [5] the test system is Rattus norvegicus. The experiment in a line: Antiinflammatory activity in Wistar albino rat assessed as inhibition of formalin-induced paw edema at 20 mg/kg, po administered 1 hr prior to formalin challenge measured after 3 hrs relative to control. Type of data set: functional. In outline: (§1)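 Male Wistar rats, 180–200 g, groups of five; single oral dose 1 h before 2% formalin (0.1 mL) into subplantar left hind paw under light ether anaesthesia. Paw volume read by water plethysmometer at baseline and 1, 2, 3, 4 h; % inhibition = control (Vt−Vo) minus treated (Vt−Vo), over control, ×100. Means ± SEM; ANOVA with Student–Newman–Keuls.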

The subject of data set [6] is Rattus norvegicus. The experiment in a line: Antiinflammatory activity in Wistar albino rat assessed as inhibition of formalin-induced paw edema at 20 mg/kg, po administered 1 hr prior to formalin challenge measured after 4 hrs relative to control. Type of data set: functional. The essentials:
as §1

For data set [7], the system named is Rattus norvegicus. The experiment in a line: Antiinflammatory activity in Wistar albino rat sub-acute inflammatory model assessed as inhibition of formalin-induced paw edema at 20 mg/kg, po administered 1 hr prior to formalin challenge measured on day 1 relative to control. It counts as functional. In outline: (§2)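 Male Wistar rats, 180–200 g, five per group, dosed orally 20 mg/kg daily for 7 consecutive days. Formalin (2%, 0.1 mL) injected subplantar into left hind paw under light ether 1 h after dosing, repeated on day 3. Paw volume measured plethysmographically on days 1 and 8; inhibition expressed relative to untreated controls.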

The subject of data set [8] is Rattus norvegicus. Kind of data set: Antiinflammatory activity in Wistar albino rat sub-acute inflammatory model assessed as inhibition of formalin-induced paw edema at 20 mg/kg, po administered 1 hr prior to formalin challenge measured on day 8 relative to control. It counts as functional. The essentials:
as §2

The subject of data set [9] is Rattus norvegicus. Kind of data set: Antiinflammatory activity in po dosed Wistar albino rat assessed as inhibition of formalin-induced paw edema after 3 hrs relative to control. It counts as functional.
For data set [10], the system named is Rattus norvegicus. The experiment in a line: Toxicity in Wistar albino rat assessed as ulcerogenic activity at 300 mg/kg, po qd for 3 days. It counts as organism-based. The arrangement: dose 300 mg/kg, route oral. To be noted: in vivo, 72 h. The essentials: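 Rats in groups of five, fasted 12 h with water ad libitum; oral dosing in two equal portions at 0 and 12 h for three days, 300 mg/kg per day; control given 1% gum acacia. Killed 6 h after last dose; stomach opened along greater curvature, saline-washed, inspected under 3× lens for hyperemia, hemorrhage, erosion or ulcer.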

Data set [11] in a line: Acute toxicity in Wistar albino rat after 24 hrs. Type of data set: organism-based. Conditions: in vivo, read-out: ALD50. The essentials:
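Male Wistar albino rats (180–200 g), fasted 24 h, groups of five; compound given orally in graded doses of 0.1–3.0 g/kg. Mortality recorded at each dose after 24 h to estimate approximate acute lethal dose (ALD50).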

Data set [12] deals with THP-1. Kind of data set: Cytotoxicity against human THP1 cells assessed as reduction in cell viability. It counts as cell-based. In outline: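 THP-1 cells in DMEM-F12 with 5% FBS, 24-well plates, pretreated 15 min with compound or DMSO vehicle, then stimulated with LPS 0.5 µg/mL plus IFN-γ 150 U/mL for 24 h. Death read as supernatant LDH (iodonitrotetrazolium formazan, 490 nm, fraction of Triton X-100 lysate); survival by MTT; MCP-1 by ELISA. Concentration effects by randomized block ANOVA; 8–11 independent experiments.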

The source made the active and inactive calls. The rule behind the calls is not given here. Bounds are passed on as bounds.

Take `CC(NC(=O)C(=O)Nc1c(C#N)cnn1-c1ccccc1)c1ccccc1` (configuration not stated): the inhibition (usually the percentage by which the read-out fell short of the control) in [1] came to 24.5%. Besides, the inhibition in vivo (as a rule, the change of the read-out against control, counted positive when it falls) at 20 mg/kg with Rattus norvegicus [2] worked out at 51%; in the data set on Rattus norvegicus [5], 46%; in the data set with Rattus norvegicus [6], 50%; in the data set on Rattus norvegicus [7], 39%; with Rattus norvegicus [8], 38%. Also, the IC50 (usually the concentration needed to halve the response being measured) is 150 µM with THP-1 [3] (Homo sapiens, THP-1, 24 h, read-out: IC50) and 6 µM in the data set on THP-1 [4]. In addition, the result with SH-SY5Y was inactive. The ED50 (usually the dose that gives a 50% effect, or the effect in half of the subjects) with Rattus norvegicus [9] was found to be 19.6 mg/kg. In the data set on Rattus norvegicus [10], the Activity worked out at 10%. The LD50 at 24 h in [11] is more than 300 mg/kg. The EC50 (usually the concentration giving half of the maximal effect) with THP-1 [12] stood at 500 µM.

Consider `N#Cc1cnn(-c2ccccc2)c1NC(=O)C(=O)Nc1c(C#N)cnn1-c1ccccc1`, for which, in data set [1], the inhibition was found to be 11.2%. Moreover, the inhibition in vivo at 20 mg/kg in the data set with Rattus norvegicus [2] came out at 48%; in the data set with Rattus norvegicus [5] it was 50%; in the data set with Rattus norvegicus [6] it was 58%; in the data set with Rattus norvegicus [7], 43%; in the data set on Rattus norvegicus [8] it was 44%. Besides, the IC50 in the data set on THP-1 [3] is 250 µM; in the data set with THP-1 [4] it was 10 µM. For the same compound, the Activity result in the data set with THP-1 [4] is “Dose-dependent effect”; with Rattus norvegicus [10], 0%. The outcome with SH-SY5Y was Active. Besides, the ED50 with Rattus norvegicus [9] turned out to be 17.5 mg/kg. Moreover, in [11], the LD50 at 24 h was more than 300 mg/kg. Besides, the EC50 with THP-1 [12] is 100 µM.
